According to ChEMBL document CHEMBL1122376, “Pyrazolo[3,4-d]pyrimidine ribonucleosides as anticoccidials. 3. Synthesis and activity of some nucleosides of 4-[(arylalkenyl)thio]pyrazolo[3,4-d]pyrimidines” (1983):
≈ marks a conversion by molar mass, not a printed value.

Experiments:
Format in all cases: functional
Eimeria tenella [1] = test: In vitro inhibitory activity against Eimeria tenella in embryonic chick liver cells.
How it was run: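 E. tenella, Weybridge strain, grown in vitro in embryonic chick liver cells.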

Eimeria tenella [2] = test: In vivo anti-coccidial activity expressed as number of the chicks cleared of Eimeria tenella lesions out of a group of five, at 200 ppm in the diet.
How it was run: (§1)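 Week-old chicks, given compound in the diet. E. tenella (Weybridge strain) infection given together with E. acervulina (Ongar strain).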

Eimeria tenella [3] = test: In vivo anti-coccidial activity expressed as number of the chicks cleared of Eimeria tenella lesions out of a group of five, at 50 ppm in the diet.; how it was run: as §1
Eimeria tenella [4] = test: In vivo anti-coccidial activity expressed as number of the chicks cleared of Eimeria tenella lesions out of a group of five, at 25 ppm in the diet.; how it was run: as §1
Eimeria tenella [5] = test: In vivo anti-coccidial activity expressed as number of the chicks cleared of Eimeria tenella lesions out of a group of five, at 400 ppm in the diet.; how it was run: as §1
Eimeria tenella [6] = test: In vivo anti-coccidial activity expressed as number of the chicks cleared of Eimeria tenella lesions out of a group of five, at 100 ppm in the diet.; how it was run: as §1
Eimeria tenella [7] = test: In vivo anti-coccidial activity expressed as number of the chicks cleared of Eimeria tenella lesions out of a group of five, at 300 ppm in the diet.; how it was run: as §1
Eimeria tenella [8] = test: In vivo anti-coccidial activity expressed as number of the chicks cleared of Eimeria tenella lesions out of a group of five, at 200 ppm in the diet;one chick out of 5 died and contained lesions due to the parasite.
Eimeria tenella [9] = test: In vivo anti-coccidial activity expressed as number of the chicks cleared of Eimeria tenella lesions out of a group of five, at 25 ppm in the diet;At 12.5 ppm, no chicks were cleared.; how it was run: as §1
Eimeria tenella [10] = test: In vivo anti-coccidial activity expressed as number of the chicks cleared of Eimeria tenella lesions out of a group of five, at 12.5 ppm in the diet.; how it was run: as §1
Eimeria tenella [11] = test: In vivo anti-coccidial activity expressed as number of the chicks cleared of Eimeria tenella lesions out of a group of five, at 25 ppm in the diet;At 12.5 p.p.m. no chicks were cleared.; how it was run: as §1
Eimeria tenella [12] = test: In vivo anti-coccidial activity expressed as number of the chicks cleared of Eimeria tenella lesions out of a group of five, at 200 ppm in the diet;one chick out of a group of 5 died and contained lesions due to the parasite.

Question: `CC(=O)OC[C@H]1O[C@@H](n2ncc3c(SC/C=C/c4ccccc4)ncnc32)[C@H](OC(C)=O)[C@@H]1OC(C)=O` was tested. Which MIC (Eimeria tenella [1]) did it give?
Answer: 1.25 µg/mL (≈ 2.37 µM)

Question: And the Activity (Eimeria tenella [2])?
Answer: 5

Question: And the Activity (Eimeria tenella [3])?
Answer: 5

Question: What about the Activity (Eimeria tenella [4]) of the same compound?
Answer: 1

Question: Which results are given for `OC[C@H]1OC(n2ncc3c(SC/C=C/c4ccc(Cl)c(Cl)c4)ncnc32)[C@H](O)[C@@H]1O` (stereo partly drawn)?
Answer: MIC (Eimeria tenella [1]): 0.31 µg/mL (≈ 0.66 µM); Activity (Eimeria tenella [2]): 2

Question: `OC[C@H]1OC(n2ncc3c(SC/C=C/c4cccc(O)c4)ncnc32)[C@H](O)[C@@H]1O` (stereo partly drawn) was tested. Which MIC (Eimeria tenella [1]) did it give?
Answer: 20 µg/mL (≈ 48 µM)

Question: What about the Activity (Eimeria tenella [5]) of the same compound?
Answer: 0

Question: With `C/C=C/CSc1ncnc2c1cnn2C1O[C@H](CO)[C@@H](O)[C@H]1O` (stereo partly drawn) as the compound, how does the Activity (Eimeria tenella [6]) read?
Answer: 4

Question: What about the MIC (Eimeria tenella [1]) of the same compound?
Answer: 0.019 µg/mL (≈ 0.0561 µM)

Question: And the Activity (Eimeria tenella [2])?
Answer: 5

Question: And the Activity (Eimeria tenella [3])?
Answer: 0

Question: And the Activity (Eimeria tenella [4])?
Answer: 0

Question: For `OC[C@H]1OC(n2ncc3c(S)ncnc32)[C@H](O)[C@@H]1O` (stereo partly drawn), which MIC (Eimeria tenella [1]) is on record?
Answer: 0.31 µg/mL (≈ 1.09 µM)

Question: What about the Activity (Eimeria tenella [2]) of the same compound?
Answer: 2

Question: What does the source list for `COc1ccccc1/C=C/CSc1ncnc2c1cnn2C1O[C@H](CO)[C@@H](O)[C@H]1O` (stereo partly drawn)?
Answer: MIC (Eimeria tenella [1]): 1.25 µg/mL (≈ 2.9 µM); Activity (Eimeria tenella [7]): 1

Question: How did the MIC (Eimeria tenella [1]) turn out when `OC[C@H]1OC(n2ncc3c(SC/C=C/c4cccc(C(F)(F)F)c4)ncnc32)[C@H](O)[C@@H]1O` (stereo partly drawn) was run?
Answer: 5 µg/mL (≈ 10.7 µM)

Question: What about the Activity (Eimeria tenella [8]) of the same compound?
Answer: 1

Question: Which Activity (Eimeria tenella [6]) does the source give for `COc1cc(/C=C/CSc2ncnc3c2cnn3C2O[C@H](CO)[C@@H](O)[C@H]2O)cc(OC)c1OC` (stereo partly drawn) here?
Answer: 2

Question: And the MIC (Eimeria tenella [1])?
Answer: 0.31 µg/mL (≈ 0.632 µM)

Question: And the Activity (Eimeria tenella [2])?
Answer: 5

Question: And the Activity (Eimeria tenella [5])?
Answer: 5

Question: With `C=CCSc1ncnc2c1cnn2C1O[C@H](CO)[C@@H](O)[C@H]1O` (stereo partly drawn) as the compound, how does the Activity (Eimeria tenella [6]) read?
Answer: 5

Question: And the MIC (Eimeria tenella [1])?
Answer: 0.019 µg/mL (≈ 0.0586 µM)

Question: And the Activity (Eimeria tenella [2])?
Answer: 5

Question: What about the Activity (Eimeria tenella [3]) of the same compound?
Answer: 2

Question: And the Activity (Eimeria tenella [4])?
Answer: 1

Question: `OC[C@H]1OC(n2ncc3c(SC/C=C/C=C/c4ccccc4)ncnc32)[C@H](O)[C@@H]1O` (stereo partly drawn) was tested. Which MIC (Eimeria tenella [1]) did it give?
Answer: 0.019 µg/mL (≈ 0.0445 µM)

Question: And the Activity (Eimeria tenella [2])?
Answer: 5

Question: What about the Activity (Eimeria tenella [3]) of the same compound?
Answer: 5

Question: And the Activity (Eimeria tenella [4])?
Answer: 1

Question: Which results are given for `OC[C@H]1OC(n2ncc3c(SC/C=C\c4ccccc4)ncnc32)[C@H](O)[C@@H]1O` (stereo partly drawn)?
Answer: Activity (Eimeria tenella [9]): 0; Activity (Eimeria tenella [6]): 0; MIC (Eimeria tenella [1]): > 20 µg/mL; Activity (Eimeria tenella [3]): 0

Question: Which Activity (Eimeria tenella [6]) does the source give for `O=P(O)(O)OC[C@H]1OC(n2ncc3c(SC/C=C/c4ccccc4)ncnc32)[C@H](O)[C@@H]1O` (stereo partly drawn) here?
Answer: 5

Question: And the MIC (Eimeria tenella [1])?
Answer: 0.012 µg/mL (≈ 0.025 µM)

Question: And the Activity (Eimeria tenella [2])?
Answer: 5

Question: And the Activity (Eimeria tenella [3])?
Answer: 5

Question: And the Activity (Eimeria tenella [10])?
Answer: 0

Question: And the Activity (Eimeria tenella [4])?
Answer: 5

Question: Which results are given for `COc1ccc(/C=C/CSc2ncnc3c2cnn3C2O[C@H](CO)[C@@H](O)[C@H]2O)cc1` (stereo partly drawn)?
Answer: MIC (Eimeria tenella [1]): 1.25 µg/mL (≈ 2.9 µM); Activity (Eimeria tenella [7]): 2

Question: `OC[C@H]1OC(n2ncc3c(SCC#Cc4ccccc4)ncnc32)[C@H](O)[C@@H]1O` (stereo partly drawn) was tested. Which Activity (Eimeria tenella [6]) did it give?
Answer: 2

Question: And the MIC (Eimeria tenella [1])?
Answer: 0.019 µg/mL (≈ 0.0477 µM)

Question: And the Activity (Eimeria tenella [2])?
Answer: 5

Question: And the Activity (Eimeria tenella [3])?
Answer: 0

Question: What about the Activity (Eimeria tenella [4]) of the same compound?
Answer: 1

Question: With `OC[C@H]1OC(n2ncc3c(SC/C=C/c4ccc(Cl)cc4)ncnc32)[C@H](O)[C@@H]1O` (stereo partly drawn) as the compound, how does the Activity (Eimeria tenella [6]) read?
Answer: 5

Question: What about the MIC (Eimeria tenella [1]) of the same compound?
Answer: 0.31 µg/mL (≈ 0.713 µM)

Question: And the Activity (Eimeria tenella [2])?
Answer: 5

Question: And the Activity (Eimeria tenella [3])?
Answer: 0

Question: What about the Activity (Eimeria tenella [4]) of the same compound?
Answer: 0

Question: Which results are given for `OC[C@H]1OC(n2ncc3c(SC/C=C/c4ccccc4)ncnc32)[C@H](O)[C@@H]1O` (stereo partly drawn)?
Answer: Activity (Eimeria tenella [6]): 5; MIC (Eimeria tenella [1]): 0.078 µg/mL (≈ 0.195 µM); Activity (Eimeria tenella [2]): 5; Activity (Eimeria tenella [3]): 5; Activity (Eimeria tenella [11]): 5

Question: Which results are given for `OC[C@H]1OC(n2ncc3c(SC/C=C/c4cccc(Br)c4)ncnc32)[C@H](O)[C@@H]1O` (stereo partly drawn)?
Answer: Activity (Eimeria tenella [6]): 5; MIC (Eimeria tenella [1]): 5 µg/mL (≈ 10.4 µM); Activity (Eimeria tenella [2]): 5; Activity (Eimeria tenella [3]): 4; Activity (Eimeria tenella [4]): 1

Question: Which Activity (Eimeria tenella [12]) does the source give for `Cc1ccc(/C=C/CSc2ncnc3c2cnn3C2O[C@H](CO)[C@@H](O)[C@H]2O)cc1` (stereo partly drawn) here?
Answer: 0

Question: What about the MIC (Eimeria tenella [1]) of the same compound?
Answer: 5 µg/mL (≈ 12.1 µM)

Question: For `OC[C@H]1OC(n2ncc3c(SC/C=C/c4ccc(OCc5ccccc5)cc4)ncnc32)[C@H](O)[C@@H]1O` (stereo partly drawn), which Activity (Eimeria tenella [6]) is on record?
Answer: 2

Question: And the MIC (Eimeria tenella [1])?
Answer: 1.25 µg/mL (≈ 2.47 µM)

Question: What about the Activity (Eimeria tenella [2]) of the same compound?
Answer: 5

Question: What about the Activity (Eimeria tenella [3]) of the same compound?
Answer: 0

Question: And the Activity (Eimeria tenella [4])?
Answer: 1

Question: Which MIC (Eimeria tenella [1]) does the source give for `OC[C@H]1OC(n2ncc3c(SC/C=C/c4ccc(Cl)cc4Cl)ncnc32)[C@H](O)[C@@H]1O` (stereo partly drawn) here?
Answer: 1.25 µg/mL (≈ 2.66 µM)

Question: What about the Activity (Eimeria tenella [2]) of the same compound?
Answer: 2
